Results as given in ChEMBL document CHEMBL1133693, “Peptide and peptide mimetic inhibitors of antigen presentation by HLA-DR class II MHC molecules. Design, structure-activity relationships, and X-ray crystal structures” (J Med Chem, 2000).
Starred links: 1 amine or outer side, 2 acyl side, 3 side chain; linkers in the order of their positions; H or OH if unused. Non-standard residues stand in square brackets, D forms with d. Residues, ends and D or L forms follow the SMILES beside them. ξ: configuration not given here. Haic = O=C1[C@@H](N[*:1])CCc2cccc3c2N1[C@H](C(=O)[*:2])C3; X10 = O=C([C@H](Cc1ccc2c(c1)OCO2)N[*:1])[*:2]; X1 = O=C([C@@H]1C(c2ccccc2)CCN1[*:1])[*:2]; NMePhg = CN[C@H](C(=O)O)c1ccccc1; Tic = O=C(O)[C@@H]1Cc2ccccc2CN1; Cha = N[C@@H](CC1CCCCC1)C(=O)O; NMeL = CN[C@@H](CC(C)C)C(=O)O; ξTle = CC(C)(C)C(N)C(=O)O; NMeA = CN[C@@H](C)C(=O)O; ξNMeA = CNC(C)C(=O)O

What was measured:
[1] = system: T-cell; assay: T-cell inhibitory potency relative to the IC50 of a(Cha)AAAKTAAAAa-NH2 iMHC class II DRB1*0101; format: functional, Homo sapiens
[2] = system: T-cell; assay: T-cell inhibitory potency relative to the IC50 of a(Cha)AAAKTAAAAa-NH2 in MHC class II DRB1*0401; format: functional, Homo sapiens
[3] = Mean relative potency is the ratio of potencies of 'Ac-(Cha)RAMASL-NH2' and compound to inhibit MHC class II DRB1*0101
In short: (§1)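 Scintillation proximity competition assay. Test compounds competed against the radioligand, and bound counts were read by scintillation. Ac-(Cha)RAMASL-NH2 was run as standard competitor in every run. Potency is the ratio of standard IC50 to compound IC50.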

[4] = Mean relative potency is the ratio of potencies of 'Ac-(Cha)RAMASL-NH2' and compound to inhibit MHC class II DRB1*0401; in short: as §1
[5] = biological target: Cathepsin B (Bos taurus) (UniProt P07688); assay: Percent of original compound remaining with cathepsin B after incubation for 4 hrs was determined by HPLC
[6] = Degradation half-time was evaluated; format: ADME
In short: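 Each test peptide at 1.0 mg/mL in pH 6.0 phosphate buffer (88 mM KH2PO4, 12 mM Na2HPO4, 1.33 mM EDTA, 2.0 mM cysteine, internal standard) was prewarmed to 32 °C. Cathepsin B was preactivated 5 min at 37 °C and added at 0.3 U per micromole of compound. Half-time from ln(A0 − A) vs time, t1/2 = 0.693/k.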

[7] = Mean relative potency is the ratio of potencies of 'Ac-(Cha)RAMASL-NH2' and compound, to inhibit MHC class II DRB1*0101; in short: as §1
[8] = Mean relative potency is the ratio of potencies of 'Ac-(Cha)RAMASL-NH2' and compound, to inhibit MHC class II DRB1*0401; in short: as §1
[9] = Mean relative potency is the ratio of potencies of 'Ac-(Cha)RAMASL-NH2' and compound, to inhibit MHC class II DRB1*0404; in short: as §1

CSCC[C@H](NC(=O)[C@H](c1ccccc1)N(C)C(=O)[C@H](CCCN=C(N)N)NC(=O)[C@H](CC1CCCCC1)NC(C)=O)C(=O)N(C)[C@@H](C)C(=O)N[C@@H](CO)C(=O)N[C@H](C(N)=O)C(C)(C)C
T-cell inhibition [1]: 7.8
T-cell inhibition [2]: 2.5

CSCC[C@H](NC(=O)[C@@H]1Cc2ccccc2CN1C(=O)[C@H](CCCN=C(N)N)NC(=O)[C@H](CC1CCCCC1)NC(C)=O)C(=O)N(C)[C@@H](C)C(=O)N[C@@H](CO)C(=O)N(C)[C@@H](C)C(N)=O
T-cell inhibition [1]: 0.86
T-cell inhibition [2]: 1.5

CSCC[C@H](NC(=O)[C@H](c1ccccc1)N(C)C(=O)[C@H](CCCN=C(N)N)NC(=O)[C@H](CC1CCCCC1)NC(C)=O)C(=O)N[C@@H](C)C(=O)N[C@@H](CO)C(=O)N[C@H](C(N)=O)C(C)(C)C
T-cell inhibition [1]: 5.37
T-cell inhibition [2]: 3.2

CSCC[C@@H](NC(=O)[C@H]1Cc2ccccc2CN1C(=O)[C@H](CCCN=C(N)N)NC(=O)[C@H](CC1CCCCC1)NC(C)=O)C(=O)N1CCC(c2ccccc2)[C@@H]1C(=O)N[C@@H](CO)C(=O)N(C)[C@@H](C)C(N)=O (some centres undefined)
Mean relative potency [3]: 0.84
Mean relative potency [4]: 0.63
T-cell inhibition [1]: 6.9
T-cell inhibition [2]: 4.6
% remaining [5]: 98%

CSCC[C@H](NC(=O)[C@@H](NC(=O)[C@H](CCCN=C(N)N)NC(=O)[C@H](CC1CCCCC1)NC(C)=O)C(C)(C)C)C(=O)N(C)[C@@H](C)C(=O)N[C@@H](CO)C(=O)N[C@H](C(N)=O)C(C)(C)C
T-cell inhibition [1]: 2.9
T-cell inhibition [2]: 1.5

CSCC[C@H](NC(=O)[C@H](C)NC(=O)[C@H](CCCN=C(N)N)NC(=O)[C@H](CC1CCCCC1)NC(C)=O)C(=O)N[C@@H](C)C(=O)N[C@@H](CO)C(=O)N(C)[C@@H](CC(C)C)C(N)=O
half-life [6]: 4.6 min

CC(=O)N[C@@H](CC1CCCCC1)C(=O)N[C@@H](CCCN=C(N)N)C(=O)N[C@@H](C)C(N)=O
Mean relative potency [7]: 0
Mean relative potency [8]: 0
Mean relative potency [9]: 0

CSCCC(NC(=O)[C@H]1Cc2ccccc2CN1C(=O)[C@H](CCCN=C(N)N)NC(=O)[C@H](CC1CCCCC1)NC(C)=O)C(=O)N(C)[C@@H](C)C(=O)N[C@@H](CO)C(=O)N(C)[C@@H](C)C(N)=O (some centres undefined)
Mean relative potency [3]: 0.89
Mean relative potency [4]: 1.05
% remaining [5]: 99%

CSCC[C@@H](NC(=O)[C@@H](c1ccccc1)N(C)C(=O)[C@H](CCCN=C(N)N)NC(=O)[C@H](CC1CCCCC1)NC(C)=O)C(=O)N(C)[C@@H](C)C(=O)N[C@@H](CO)C(=O)N[C@H](C(N)=O)C(C)(C)C
Mean relative potency [3]: 1.64
Mean relative potency [4]: 1.27
% remaining [5]: 43%

CSCC[C@@H](NC(=O)[C@@H](c1ccccc1)N(C)C(=O)[C@H](CCCN=C(N)N)NC(=O)[C@H](CC1CCCCC1)NC(C)=O)C(=O)N[C@@H](C)C(=O)N[C@@H](CO)C(=O)N[C@H](C(N)=O)C(C)(C)C
Mean relative potency [3]: 1.15
Mean relative potency [4]: 2.02
% remaining [5]: 93%

CSCC[C@@H](NC(=O)[C@H](NC(=O)[C@H](CCCN=C(N)N)NC(=O)[C@H](CC1CCCCC1)NC(C)=O)C(C)(C)C)C(=O)N(C)[C@@H](C)C(=O)N[C@@H](CO)C(=O)N[C@H](C(N)=O)C(C)(C)C
Mean relative potency [3]: 0.29
Mean relative potency [4]: 0.38
% remaining [5]: 97%

CSCC[C@H](NC(=O)[C@H](C)NC(=O)[C@H](CCCN=C(N)N)NC(=O)[C@H](CC1CCCCC1)NC(C)=O)C(=O)N[C@H](C)C(=O)N[C@@H](CO)C(=O)N(C)[C@@H](CC(C)C)C(N)=O
Mean relative potency [7]: 0.85
Mean relative potency [8]: 0.77
% remaining [5]: 0%

CSCC[C@H](NC(=O)[C@H](C)NC(=O)[C@H](CCCN=C(N)N)NC(=O)[C@H](CC1CCCCC1)NC(C)=O)C(=O)N[C@H](C)C(=O)N[C@@H](CO)C(N)=O
Mean relative potency [7]: 0.34
Mean relative potency [8]: 1.14
Mean relative potency [9]: 0.32

CSCC[C@H](NC(=O)[C@H](C)NC(=O)[C@H](CCCN=C(N)N)NC(=O)[C@H](CC1CCCCC1)NC(C)=O)C(=O)N[C@H](C)C(N)=O
Mean relative potency [7]: 0.25
Mean relative potency [8]: 0.07
Mean relative potency [9]: 0.03

CSCC[C@H](NC(=O)[C@H](C)NC(=O)[C@H](CCCN=C(N)N)NC(=O)[C@H](CC1CCCCC1)NC(C)=O)C(N)=O (Ac-[Cha]RAM-NH2)
Mean relative potency [7]: 0.05
Mean relative potency [8]: 0.01
Mean relative potency [9]: 0.005

CSCC[C@H](NC(=O)[C@H](C)NC(=O)[C@H](CCCN=C(N)N)NC(=O)[C@H](CC1CCCCC1)NC(C)=O)C(=O)N[C@@H](C)C(=O)N[C@@H](CO)C(=O)N[C@@H](CC(C)C)C(N)=O (Ac-[Cha]RAMASL-NH2)
half-life [6]: 3 min
Mean relative potency [7]: 1
Mean relative potency [8]: 1
Mean relative potency [9]: 1
T-cell inhibition [1]: 0.12
T-cell inhibition [2]: 0
% remaining [5]: 0%

CSCC[C@H](NC(=O)[C@H](C)NC(=O)[C@H](CCCN=C(N)N)NC(=O)[C@H](CC1CCCCC1)NC(C)=O)C(=O)N(C)[C@@H](C)C(=O)N[C@@H](CO)C(=O)N[C@@H](CC(C)C)C(N)=O (Ac-[Cha]RAM[NMeA]SL-NH2)
half-life [6]: 7.3 min
Mean relative potency [7]: 1.22
Mean relative potency [8]: 0.6
% remaining [5]: 0%

CSCC[C@H](NC(=O)[C@H](C)NC(=O)[C@H](CCCN=C(N)N)NC(=O)[C@H](CC1CCCCC1)NC(C)=O)C(=O)N(C)[C@@H](C)C(=O)N[C@@H](CO)C(=O)N(C)[C@@H](CC(C)C)C(N)=O (Ac-[Cha]RAM[NMeA]S[NMeL]-NH2)
half-life [6]: 4.8 min
% remaining [5]: 0%

CSCC[C@H](NC(=O)[C@H](C)N(C)C(=O)[C@H](CCCN=C(N)N)NC(=O)[C@H](CC1CCCCC1)NC(C)=O)C(=O)N(C)[C@@H](C)C(=O)N[C@@H](CO)C(=O)N(C)[C@@H](CC(C)C)C(N)=O (Ac-[Cha]R[NMeA]M[NMeA]S[NMeL]-NH2)
half-life [6]: 10700 min
% remaining [5]: 99%

CSCC[C@H](NC(=O)[C@H](C)N(C)C(=O)[C@H](CCCN=C(N)N)NC(=O)[C@H](CC1CCCCC1)NC(C)=O)C(=O)N1CCC(c2ccccc2)[C@H]1C(=O)N[C@@H](CO)C(=O)N(C)[C@@H](C)C(N)=O (some centres undefined) (Ac-[Cha]R[NMeA]M[X1]S[NMeA]-NH2)
T-cell inhibition [1]: 3.7
T-cell inhibition [2]: 1.2

CC(=O)N[C@@H](CC1CCCCC1)C(=O)N[C@@H](CCCN=C(N)N)C(=O)N(C)[C@@H](C)C(=O)N[C@H]1CCc2cccc3c2N(C1=O)[C@H](C(=O)N[C@@H](CO)C(=O)N(C)[C@@H](CC(C)C)C(N)=O)C3 (Ac-[Cha]R[NMeA][Haic]S[NMeL]-NH2)
Mean relative potency [3]: 0.03
Mean relative potency [4]: 0.18
T-cell inhibition [1]: <0.04
T-cell inhibition [2]: 2.32
% remaining [5]: 106%

CC(=O)N[C@@H](CC1CCCCC1)C(=O)N[C@@H](CCCN=C(N)N)C(=O)N(C)[C@H](C(=O)N[C@H]1CCc2cccc3c2N(C1=O)[C@H](C(=O)N[C@@H](CO)C(=O)N(C)[C@@H](CC(C)C)C(N)=O)C3)c1ccccc1 (Ac-[Cha]R[NMePhg][Haic]S[NMeL]-NH2)
Mean relative potency [3]: 0.01
Mean relative potency [4]: 0.11
T-cell inhibition [1]: 0.1
T-cell inhibition [2]: 1
% remaining [5]: 95%

CC(=O)N[C@@H](CC1CCCCC1)C(=O)N[C@@H](CCCN=C(N)N)C(=O)N(C)[C@H](C(=O)N[C@H]1CCc2cccc3c2N(C1=O)[C@H](C(=O)N[C@@H](CO)C(=O)N(C)C(C)C(N)=O)C3)c1ccccc1 (some centres undefined) (Ac-[Cha]R[NMePhg][Haic]S[ξNMeA]-NH2)
Mean relative potency [3]: 0.01
Mean relative potency [4]: 0.37
T-cell inhibition [1]: <0.2
T-cell inhibition [2]: 4.6
% remaining [5]: 141%

CC(=O)N[C@@H](CC1CCCCC1)C(=O)N[C@@H](CCCN=C(N)N)C(=O)N(C)[C@H](C(=O)N[C@H]1CCc2cccc3c2N(C1=O)[C@H](C(=O)N[C@@H](CO)C(=O)NC(C(N)=O)C(C)(C)C)C3)c1ccccc1 (some centres undefined) (Ac-[Cha]R[NMePhg][Haic]S[ξTle]-NH2)
Mean relative potency [3]: 0.06
Mean relative potency [4]: 0.23
T-cell inhibition [1]: 2.3
T-cell inhibition [2]: 3
% remaining [5]: 126%

CC(=O)N[C@@H](CC1CCCCC1)C(=O)N[C@@H](CCCN=C(N)N)C(=O)N1Cc2ccccc2C[C@H]1C(=O)N[C@H]1CCc2cccc3c2N(C1=O)[C@H](C(=O)N[C@@H](CO)C(=O)N(C)[C@@H](C)C(N)=O)C3 (Ac-[Cha]R[Tic][Haic]S[NMeA]-NH2)
Mean relative potency [3]: 0.12
Mean relative potency [4]: 0.27
T-cell inhibition [1]: 0.2
T-cell inhibition [2]: 0.7
% remaining [5]: 109%

CSCC[C@H](NC(=O)[C@H](C)NC(=O)[C@H](CCCN=C(N)N)NC(=O)[C@H](Cc1ccc2c(c1)OCO2)NC(C)=O)C(=O)N[C@@H](C)C(=O)N[C@@H](CO)C(=O)N[C@@H](CC(C)C)C(N)=O (Ac-[X10]RAMASL-NH2)
Mean relative potency [7]: 1.31
Mean relative potency [8]: 1.65

CSCC[C@H](NC(=O)[C@H](C)NC(=O)[C@H](CCCN=C(N)N)NC(=O)[C@H](CC1CC2CCC1C2)NC(C)=O)C(=O)N[C@@H](C)C(=O)N[C@@H](CO)C(=O)N[C@@H](CC(C)C)C(N)=O (stereo in doubt; 2)
Mean relative potency [7]: 0.52
Mean relative potency [8]: 1.71

CSCC[C@H](NC(=O)[C@H](C)NC(=O)[C@H](CCCN=C(N)N)NC(=O)[C@H](CC1CC2CCC1C2)NC(C)=O)C(=O)N[C@@H](C)C(=O)N[C@@H](CO)C(=O)N[C@@H](CC(C)C)C(N)=O (stereo in doubt; 6)
Mean relative potency [7]: 0.96
Mean relative potency [8]: 0.92
